Test results as given in ChEMBL document CHEMBL1121802, “Imine analogues of tricyclic antidepressants” (1981).

Assays:
Assay type in all cases: functional
Mus musculus [1] = assay: The effect on 24-hour mortality in mice following oral administration
Mus musculus [2] = assay: The effect on excitement was measured in mice following oral administration
How it was run: (§1)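 Observed at 0.5, 2, 5 and 24 h for ataxia (abnormal gait/imprecise movement), pupil diameter (dissecting microscope, 20×, micrometer), excitement (spontaneous running/jumping) and electroshock protection (corneal electrodes at 2 and 5 h). ED50 by Thompson method.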

Mus musculus [3] = assay: The effect on electroshock protection in mice following oral administration; how it was run: as §1
Mus musculus [4] = assay: The effect on ataxia in mice following oral administration; how it was run: as §1
Mus musculus [5] = assay: Effect on pupil dilation was measured in mice upon oral administration; how it was run: as §1
Mus musculus [6] = assay: Compound was tested for antidepressant activity by determining the decreased exploratory activity in mice upon oral administration; 12-32
How it was run: (§2)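 Mice given test drug orally; 30 min later challenged with tetrabenazine (methanesulfonate) 32 mg/kg ip in 0.05 M KCl pH 2.0. Scored 1 h after test drug for exploratory activity and ptosis; ptosis antagonism = lid closure <50% in both eyes exactly 2 s after placing mouse facing observer. ED50 calculated by Thompson method.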

Mus musculus [7] = assay: Compound was tested for antidepressant activity by determining the reversal of tetrabenazine-induced ptosis upon oral administration; 7-22; how it was run: as §2
Mus musculus [8] = assay: Compound was tested for antidepressant activity by determining the decreased exploratory activity in mice upon oral administration; 6.0-12.0; how it was run: as §2
Mus musculus [9] = assay: Compound was tested for antidepressant activity by determining the reversal of tetrabenazine-induced ptosis upon oral administration; 0.7-1.9; how it was run: as §2
Mus musculus [10] = assay: Antidepressant activity by determining the reversal of tetrabenazine-induced ptosis upon oral administration; how it was run: as §2
Mus musculus [11] = assay: Compound was tested for antidepressant activity by determining the decreased exploratory activity in mice upon oral administration; 34-158; how it was run: as §2
Mus musculus [12] = assay: The effect on excitement was measured in mice upon ip administration
Mus musculus [13] = assay: The effect on 24-hour mortality was measured in mice upon ip administration
Mus musculus [14] = assay: The effect on ataxia was measured in mice upon ip administration
Mus musculus [15] = assay: Antidepressant activity by determining the decreased exploratory activity in mice upon oral administration; how it was run: as §2
Mus musculus [16] = assay: The effect on electroshock protection was measured in mice upon ip administration
Mus musculus [17] = assay: Compound was tested for antidepressant activity by determining the reversal of tetrabenazine-induced ptosis upon oral administration; 27-60; how it was run: as §2
Mus musculus [18] = assay: Compound was tested for antidepressant activity by determining the decreased exploratory activity in mice upon oral administration; how it was run: as §2
Mus musculus [19] = assay: Compound was tested for antidepressant activity by determining the reversal of tetrabenazine-induced ptosis upon oral administration; 84-110; how it was run: as §2
Mus musculus [20] = assay: Compound was tested for antidepressant activity by determining the reversal of tetrabenazine-induced ptosis upon oral administration; 22-53; how it was run: as §2
Mus musculus [21] = assay: Compound was tested for antidepressant activity by determining the reversal of tetrabenazine-induced ptosis upon oral administration; 3.0-12.0; how it was run: as §2
Mus musculus [22] = assay: Compound was tested for antidepressant activity by determining the reversal of tetrabenazine-induced ptosis upon oral administration; 1.3-2.7; how it was run: as §2
Mus musculus [23] = assay: Compound was tested for antidepressant activity by determining the decreased exploratory activity in mice upon oral administration; 4.7-17; how it was run: as §2
Mus musculus [24] = assay: Compound was tested its antidepressant activity by determining the decreased exploratory activity in mice upon oral administration; 1.1-2.1; how it was run: as §2
Mus musculus [25] = assay: Compound was tested for antidepressant activity by determining the reversal of tetrabenazine-induced ptosis upon oral administration; 0.5-0.9; how it was run: as §2
Mus musculus [26] = assay: Compound was tested for its antidepressant activity by determining the decreased exploratory activity in mice upon oral administration; 8.1-15.4; how it was run: as §2
Mus musculus [27] = assay: Compound was tested for antidepressant activity by determining the decreased exploratory activity in mice upon oral administration; 2.7-4.6
Mus musculus [28] = assay: Compound was tested for antidepressant activity by determining the reversal of tetrabenazine-induced ptosis upon oral administration; 1.1-1.8

SMILES	ED50 (Mus musculus [1]) [mg/kg]	ED50 (Mus musculus [2]) [mg/kg]	ED50 (Mus musculus [3]) [mg/kg]	ED50 (Mus musculus [4]) [mg/kg]	ED50 (Mus musculus [5]) [mg/kg]	other results
CN(C)CC/N=C1\c2ccccc2CNc2ccccc21	300	> 324	> 324	36	36	ED50 (Mus musculus [6]): 20 mg/kg; ED50 (Mus musculus [7]): 12 mg/kg
CCNCCN=C1c2ccccc2C2CC2c2ccccc21 (centres undefined)	200	> 324	> 324	36	36	ED50 (Mus musculus [8]): 8.4 mg/kg; ED50 (Mus musculus [9]): 1.1 mg/kg
CN(C)CCN=c1c2ccccc2oc2ccccc12	300	60	> 324	60	> 324	ED50 (Mus musculus [10]): > 125 mg/kg; ED50 (Mus musculus [11]): 73 mg/kg
c1ccc2c(c1)CCc1ccccc1C2=NCCN1CCOCC1					100	ED50 (Mus musculus [12]): > 324 mg/kg; ED50 (Mus musculus [10]): > 125 mg/kg; ED50 (Mus musculus [13]): 300 mg/kg; ED50 (Mus musculus [14]): 200 mg/kg; ED50 (Mus musculus [15]): > 125 mg/kg; ED50 (Mus musculus [16]): 300 mg/kg
CN(C)CC/N=C1\c2ccccc2CS(=O)(=O)c2ccccc21	> 324	200	> 324	200	36	ED50 (Mus musculus [17]): 40 mg/kg; ED50 (Mus musculus [15]): > 125 mg/kg
CN(C)CCCN=c1c2ccccc2sc2ccccc12	200	60	> 324	60	60	ED50 (Mus musculus [18]): 125 mg/kg; ED50 (Mus musculus [19]): 96 mg/kg
c1ccc2c(c1)C(=NCCN1CCCCC1)c1ccccc1C1CC21 (centres undefined)	200	> 324	> 324	12	> 324	ED50 (Mus musculus [15]): > 125 mg/kg; ED50 (Mus musculus [20]): 34 mg/kg
CN(C)CC/N=C1\c2ccccc2COc2ccccc21	200	> 324	60	36	20	ED50 (Mus musculus [18]): 33 mg/kg; ED50 (Mus musculus [21]): 6 mg/kg
CN(C)CCN=C1c2ccccc2CCc2ccccc21	100	> 324	36	20	20	ED50 (Mus musculus [22]): 1.9 mg/kg; ED50 (Mus musculus [23]): 9 mg/kg
NCCN=C1c2ccccc2C2CC2c2ccccc21 (centres undefined)	200	> 324	100	60	100	ED50 (Mus musculus [24]): 1.5 mg/kg; ED50 (Mus musculus [25]): 0.7 mg/kg
CN(C)CC/N=C1\c2ccccc2CCc2ccc(Cl)cc21 (mixture of isomers)	100	> 324	60	20	36	ED50 (Mus musculus [26]): 11.2 mg/kg; ED50 (Mus musculus [10]): 4.9 mg/kg
CN(C)CCC=C1c2ccccc2CCc2ccccc21 [AMITRIPTYLINE]	190	> 324	43	14	23	ED50 (Mus musculus [27]): 3.5 mg/kg; ED50 (Mus musculus [28]): 1.4 mg/kg
